# Results pooled from the literature.
# Target: Serine/threonine-protein kinase Nek4 (NEK4, Homo sapiens, UniProt P51957)
SMILES,assay,conditions,measurement,result
CC1=C(C#N)[C@@H](c2ccc3[nH]nc(C)c3c2)C(C#N)=C(c2ccc(Cl)cc2)N1,"cell-free assay, competition with immobilised ligand",1 µM,remaining binding,90.1%
Cc1sc(C(=O)NC2COC2)cc1-n1cc(NC(=O)Nc2c(F)cccc2Cl)cn1,"enzyme activity, inhibitor",10 µM,remaining activity,75.5%
COc1ccc2c(c1)O[C@@H](c1ccc(OC)c(OC)c1)C[C@H]2NC(=O)C1(c2ccc3c(c2)OC(F)(F)O3)CC1,"cell-free assay, competition with immobilised ligand",1 µM,remaining binding,75%
CC(C)(C)c1nc2c(s1)c1nc(N)ncc1c1ccc(NS(=O)(=O)c3c(F)cccc3F)c(F)c12,"enzyme activity, inhibitor, radiometric",1 µM,remaining activity,96%
Nc1ncnc2occ(-c3ccc(NC(=O)Nc4cc(C(F)(F)F)ccc4F)cc3)c12,"cell-free assay, inhibitor",20 µM,remaining signal,2.8%
O=C(NCCCC1CCCCC1)c1ccc(CNC(=O)c2cnn(-c3ccccc3)c2C(F)(F)F)cc1,"cell-free assay, competition with immobilised ligand",0.1 µM,remaining binding,100%
O=C1Nc2ccc(Cl)cc2C1=Cc1cc(Cl)c(O)c(Cl)c1,cell-free assay,0.5 µM,remaining signal,88.2%
O=C(Nc1cnn(-c2csc(C(=O)NC3COC3)c2)c1)Nc1c(F)cccc1Cl,"enzyme activity, inhibitor",5 µM,remaining activity,90.8%
CN1CC(Oc2cnc(C#N)cc2-c2ccn3nc(NC(=O)C4CC4)cc3c2)C1,"enzyme activity, inhibitor",1 µM,inhibition,2%
N#CCCc1ccc2c(c1)-c1[nH]c3ccc([N+](=O)[O-])cc3c1CC(=O)N2,cell-free assay,0.5 µM,remaining signal,104%
COc1cccc2c(NCc3ccccc3)nc(-n3c(N)nc4ccccc43)nc12,"target engagement in cells, inhibitor, chemoproteomics",20 mM,inhibition,-7.4%
COc1cc2c(N3CCN(C(=O)Nc4ccc(OC(C)C)cc4)CC3)ncnc2cc1OCCCN1CCCCC1,cell-free assay,0.5 µM,remaining signal,90.3%
CCCOc1ccc([C@H]2[C@H](C(=O)O)[C@@H](c3ccc4c(c3)OCO4)CN2CC(=O)Nc2c(CC)cccc2CC)cc1,"cell-free assay, competition with immobilised ligand",1 µM,remaining binding,71%
Cc1ccc(C(=O)Nc2ccc(CN3CCN(C)CC3)c(C(F)(F)F)c2)cc1C#Cc1cnc2cccnn12,"enzyme activity, inhibitor",23.5 nM,remaining activity,61%
CC(=O)N1CCC(c2ccc(C(=O)NC3=NCCN3)cc2C(F)(F)F)CC1,"cell-free assay, competition with immobilised ligand",1 µM,remaining binding,100%
COc1cc2ncnc(Nc3ccc(Oc4ccccc4)cc3C)c2cc1OC,"enzyme activity, inhibitor",1 µM,inhibition,1%
O=C(Nc1cnc(Oc2ccc(F)cc2)nc1)N1CCc2ncccc2[C@@H]1c1ccc(F)cc1,"cell-free assay, competition with immobilised ligand",1 µM,remaining binding,79%
CN(C)C1CCN(CC#Cc2nn(C3CCCC3)c3nc(NCc4ccccc4)ncc23)C1 (stereo not drawn),"enzyme activity, inhibitor, FRET",10 µM,inhibition,12%
